Experimental data: ChEMBL document CHEMBL1123950, “N-(Retinoyl)amino acids. Synthesis and chemopreventive activity in vitro” (1988)

Tests used:
[1] = tested on: Cricetinae gen. sp.; assay: Reversal of keratinization in vitamin A deficient hamster trachea culture; format: functional, Cricetulus griseus; conditions: read-out: ED50 (the source's name)
How it was run: (§1)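 Tracheas from 29-31-day-old hamsters kept on a vitamin A free diet, cultured in serum-free CMRL 1066 (insulin 1.0 μg/mL, hydrocortisone hemisuccinate 0.1 μg/mL, glutamine 2 mM, Garamycin 50 μg/mL), 50% O2/45% N2/5% CO2, rocked at 36 °C. Retinoid-free for 3 days, then retinoid in DMSO (0.1% final) for 7 days. Fixed in formalin; squamous metaplasia graded mild 2-10%, marked 10-40%, severe >40%.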

[2] = tested on: HEp-2; assay: Viability of human epidermoid carcinoma cells (H.Ep-2) at a conc 10 ug/mL; format: functional
How it was run: (§2)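 Human epidermoid carcinoma H.Ep.-2 cells, clone-colony viability assay with retinoid at 1-40 μg/mL; incubated 37 °C for 12 days, stained, colonies counted. % of control = 100 × treated colonies/control colonies.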

[3] = tested on: HEp-2; assay: Viability of human epidermoid carcinoma cells (H.Ep-2) at a conc 1 ug/mL; format: functional; how it was run: as §2
[4] = tested on: HEp-2; assay: Viability of human epidermoid carcinoma cells (H.Ep-2) at a conc 40 ug/mL; format: functional; how it was run: as §2
[5] = tested on: HEp-2; assay: Viability of human epidermoid carcinoma cells (H.Ep-2) at a conc 20 ug/mL; format: functional; how it was run: as §2
[6] = tested on: L1210; assay: Inhibition of proliferation of L1210 cells in culture at a conc 10 ug/mL; format: functional, Mus musculus; design: scale not given: the % may be the effect or the level left
How it was run: (§3)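 L1210 suspension of about 10⁵ cells treated with retinoid at 1-40 μg/mL, 37 °C for 48 h; cells counted at 0 and 48 h, three cultures averaged per concentration. % of control = 100 × (treated 48 h − 0 h count)/(control 48 h − 0 h count).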

[7] = tested on: L1210; assay: Inhibition of proliferation of L1210 cells in culture at a conc 1 ug/mL; format: functional, Mus musculus; design: scale not given: the % may be the effect or the level left; how it was run: as §3
[8] = tested on: L1210; assay: Inhibition of proliferation of L1210 cells in culture at a conc 20 ug/mL; format: functional, Mus musculus; design: scale not given: the % may be the effect or the level left; how it was run: as §3
[9] = tested on: Cricetinae gen. sp.; assay: Cultures with marked degree of squamous metaplasia at a conc of 10e-10 M; format: functional, Cricetulus griseus
How it was run: (§4)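 Tracheas from 29-31-day-old hamsters fed a vitamin A free diet; cultured in serum-free CMRL 1066 (insulin 1.0 μg/mL, hydrocortisone hemisuccinate 0.1 μg/mL, glutamine 2 mM, Garamycin 50 μg/mL), 50% O2/45% N2/5% CO2, rocked, 36 °C. Retinoid-free 3 days, then retinoid in DMSO (final 0.1%) for 7 days; medium and gas changed three times. Formalin-fixed day 10; squamous metaplasia graded: mild 2-10%, marked 10-40%, severe >40%.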

[10] = tested on: Cricetinae gen. sp.; assay: Cultures with marked degree of squamous metaplasia at a conc of 10e-8 M; format: functional, Cricetulus griseus; how it was run: as §4
[11] = tested on: Cricetinae gen. sp.; assay: Cultures with marked degree of squamous metaplasia at a conc of 10e-9 M; format: functional, Cricetulus griseus; how it was run: as §4
[12] = tested on: Cricetinae gen. sp.; assay: Cultures with mild degree of squamous metaplasia at a conc of 10e-10 M; format: functional, Cricetulus griseus; how it was run: as §4
[13] = tested on: Cricetinae gen. sp.; assay: Cultures with mild degree of squamous metaplasia at a conc of 10e-11 M; format: functional, Cricetulus griseus; how it was run: as §4
[14] = tested on: Cricetinae gen. sp.; assay: Cultures with mild degree of squamous metaplasia at a conc of 10e-8 M; format: functional, Cricetulus griseus; how it was run: as §4
[15] = tested on: Cricetinae gen. sp.; assay: Cultures with minimal degree of squamous metaplasia at a conc of 10e-10 M; format: functional, Cricetulus griseus; how it was run: as §4
[16] = tested on: Cricetinae gen. sp.; assay: Cultures with minimal degree of squamous metaplasia at a conc of 10e-11 M; format: functional, Cricetulus griseus; how it was run: as §4
[17] = tested on: Cricetinae gen. sp.; assay: Cultures with minimal degree of squamous metaplasia at a conc of 10e-8 M; format: functional, Cricetulus griseus; how it was run: as §4
[18] = tested on: Cricetinae gen. sp.; assay: Cultures with minimal degree of squamous metaplasia at a conc of 10e-9 M; format: functional, Cricetulus griseus; how it was run: as §4
[19] = tested on: Cricetinae gen. sp.; assay: Cultures with no evidence of squamous metaplasia at a conc of 10e-10 M; format: functional, Cricetulus griseus; how it was run: as §4
[20] = tested on: Cricetinae gen. sp.; assay: Cultures with no evidence of squamous metaplasia at a conc of 10e-11 M; format: functional, Cricetulus griseus; how it was run: as §4
[21] = tested on: Cricetinae gen. sp.; assay: Cultures with no evidence of squamous metaplasia at a conc of 10e-8 M; format: functional, Cricetulus griseus; how it was run: as §4
[22] = tested on: Cricetinae gen. sp.; assay: Cultures with no evidence of squamous metaplasia at a conc of 10e-9 M; format: functional, Cricetulus griseus; how it was run: as §4
[23] = tested on: Cricetinae gen. sp.; assay: Cultures with severe degree of squamous metaplasia at a conc of 10e-10 M; format: functional, Cricetulus griseus; how it was run: as §4
[24] = tested on: Cricetinae gen. sp.; assay: Cultures with severe degree of squamous metaplasia at a conc of 10e-11 M; format: functional, Cricetulus griseus; how it was run: as §4
[25] = tested on: Cricetinae gen. sp.; assay: Cultures with severe degree of squamous metaplasia at a conc of 10e-8 M; format: functional, Cricetulus griseus; how it was run: as §4
[26] = tested on: Cricetinae gen. sp.; assay: Cultures with severe degree of squamous metaplasia at a conc of 10e-9 M; format: functional, Cricetulus griseus; how it was run: as §4
[27] = tested on: Cricetinae gen. sp.; assay: Reversal of keratinization in vitamin A deficient hamster trachea culture at a conc of 10e-8 M; format: functional, Cricetulus griseus; conditions: read-out: ED50 (the source's name); how it was run: as §1
[28] = tested on: Cricetinae gen. sp.; assay: Cultures with marked degree of squamous metaplasia at a conc of 10e-11 M; format: functional; how it was run: as §4
[29] = tested on: Cricetinae gen. sp.; assay: Cultures with mild degree of squamous metaplasia at a conc of 10e-9 M; format: functional, Cricetulus griseus; how it was run: as §4
[30] = tested on: L1210; assay: Inhibition of proliferation of L1210 cells in culture at a conc 40 ug/mL; format: functional, Mus musculus; design: scale not given: the % may be the effect or the level left; how it was run: as §3

Compound	EC50 [1] [nM]	Culture [9] [%]	Culture [10] [%]	Culture [11] [%]	Culture [12] [%]	Culture [13] [%]	Culture [14] [%]	Culture [15] [%]	Culture [16] [%]	Culture [17] [%]	Culture [18] [%]	Culture [19] [%]	Culture [20] [%]	Culture [21] [%]	Culture [22] [%]	Culture [23] [%]	Culture [25] [%]	Culture [26] [%]	EC50 [27] [nM]	Culture [29] [%]	also measured
CCNC(=O)/C=C(C)/C=C/C=C(C)/C=C/C1=C(C)CCCC1(C)C	1	–	–	–	–	–	–	–	–	–	–	–	–	–	–	–	–	–	–	–	–
CC1=C(/C=C/C(C)=C/C=C/C(C)=C/C(=O)NCC(=O)O)C(C)(C)CCC1	–	–	–	–	–	–	–	–	–	–	–	–	–	–	–	–	–	–	–	–	Control [2]: 67%; Control [3]: 116%; Control [4]: 13%; Control [5]: 12%; Control [6]: 70%; Control [7]: 68%; Control [8]: 19%
CC1=C(/C=C/C(C)=C/C=C/C(C)=C/C(=O)O)C(C)(C)CCC1 [TRETINOIN]	0.03	–	–	–	–	–	–	–	–	–	–	–	–	–	–	–	–	–	–	–	–
CC1=C(/C=C/C(C)=C/C=C/C(C)=C\C(=O)NC(Cc2ccccc2)C(=O)O)C(C)(C)CCC1 (configuration not stated)	–	36	20	20	21	14	13	0	0	0	0	29	29	60	53	14	7	7	0.6	20	Culture [24]: 14%; Culture [28]: 43%
CC1=C(/C=C/C(C)=C/C=C/C(C)=C/C(=O)NC(Cc2ccc(O)cc2)C(=O)O)C(C)(C)CCC1 (configuration not stated)	–	58	25	50	14	–	0	0	–	0	0	14	–	75	38	14	0	0	3	12	–
CC1=C(/C=C/C(C)=C/C=C/C(C)=C\C(=O)NC(CC(C)C)C(=O)O)C(C)(C)CCC1 (configuration not stated)	–	57	14	14	14	0	14	0	0	0	0	29	33	72	57	0	0	0	0.5	29	Culture [24]: 17%; Culture [28]: 50%
CC1=C(/C=C/C(C)=C/C=C/C(C)=C\C(=O)NC(C)C(=O)O)C(C)(C)CCC1 (configuration not stated)	–	36	0	40	21	0	0	0	0	0	0	36	14	100	47	7	0	0	0.7	13	Culture [24]: 15%; Culture [28]: 71%
CC1=C(/C=C/C(C)=C/C=C/C(C)=C\C(=O)NCCO)C(C)(C)CCC1	0.3	–	–	–	–	–	–	–	–	–	–	–	–	–	–	–	–	–	–	–	Control [2]: 38%; Control [3]: 61%; Control [4]: 27%; Control [5]: 21%; Control [6]: 57%; Control [7]: 76%; Control [8]: 56%; Control [30]: 0.5%
